Where only a bound is given, the exact number is not on record here.

Chain of Prostaglandin G/H synthase 1 (Ovis aries) (P05979 whole entry, looked up): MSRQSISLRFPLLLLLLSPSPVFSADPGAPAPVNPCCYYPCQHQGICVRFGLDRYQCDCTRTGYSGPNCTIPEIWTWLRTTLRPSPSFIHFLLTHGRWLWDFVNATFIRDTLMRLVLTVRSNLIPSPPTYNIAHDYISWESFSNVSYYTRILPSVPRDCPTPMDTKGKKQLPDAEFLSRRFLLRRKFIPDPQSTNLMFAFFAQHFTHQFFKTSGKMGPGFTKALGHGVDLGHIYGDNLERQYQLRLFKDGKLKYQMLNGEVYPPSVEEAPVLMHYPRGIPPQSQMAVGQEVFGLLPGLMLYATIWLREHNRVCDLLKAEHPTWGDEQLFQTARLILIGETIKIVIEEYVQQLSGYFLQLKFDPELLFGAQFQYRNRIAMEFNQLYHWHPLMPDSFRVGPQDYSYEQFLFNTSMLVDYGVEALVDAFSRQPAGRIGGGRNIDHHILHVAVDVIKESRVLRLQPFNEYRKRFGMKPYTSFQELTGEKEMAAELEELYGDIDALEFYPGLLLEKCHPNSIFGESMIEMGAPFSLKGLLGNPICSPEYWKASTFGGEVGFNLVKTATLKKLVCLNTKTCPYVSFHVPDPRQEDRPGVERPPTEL

The first test concerns the target T1, Polyunsaturated fatty acid 5-lipoxygenase (Rattus norvegicus) (UniProt P12527).
T1 sequence (whole entry): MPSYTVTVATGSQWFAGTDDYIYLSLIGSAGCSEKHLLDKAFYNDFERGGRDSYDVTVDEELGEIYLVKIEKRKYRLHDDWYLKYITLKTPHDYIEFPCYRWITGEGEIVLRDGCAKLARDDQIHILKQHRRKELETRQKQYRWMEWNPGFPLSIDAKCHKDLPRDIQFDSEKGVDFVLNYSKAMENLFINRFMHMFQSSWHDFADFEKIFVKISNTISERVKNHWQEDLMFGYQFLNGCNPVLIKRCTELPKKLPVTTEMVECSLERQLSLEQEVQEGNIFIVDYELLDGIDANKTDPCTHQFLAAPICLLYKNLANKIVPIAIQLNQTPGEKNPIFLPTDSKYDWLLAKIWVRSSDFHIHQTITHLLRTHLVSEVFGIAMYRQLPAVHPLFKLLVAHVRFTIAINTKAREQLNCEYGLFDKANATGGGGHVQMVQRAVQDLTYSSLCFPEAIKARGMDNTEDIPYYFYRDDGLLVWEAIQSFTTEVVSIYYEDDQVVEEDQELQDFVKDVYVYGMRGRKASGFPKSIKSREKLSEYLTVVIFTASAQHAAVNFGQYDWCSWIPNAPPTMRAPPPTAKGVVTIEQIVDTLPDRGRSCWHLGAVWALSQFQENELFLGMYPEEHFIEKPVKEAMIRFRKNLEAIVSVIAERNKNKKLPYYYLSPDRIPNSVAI
In words: Percent inhibition against RBL-1 5-LO in vitro at 30 uM. The format is cell-based. The essentials:
(§1)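 200-μL incubations held the 20000g supernatant of 1.5 million homogenized RBL-1 cells plus compound. Radiolabeled arachidonic acid started the reaction; acidification and ether extraction ended it. Product was resolved by TLC and counted by liquid scintillation, in triplicate. Inhibition was taken from the ratio of product formed with and without inhibitor.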
On to `CONC(=O)c1ccc2ccccc2c1`, for which the inhibition is 0%.

Take `CN(O)S(=O)(=O)c1ccc2ccccc2c1`: the inhibition worked out at 6%.

In another test the target is T2, Polyunsaturated fatty acid 5-lipoxygenase (Rattus norvegicus, UniProt P12527).
T2 sequence (P12527 whole entry): T1 sequence (whole entry)
The test can be described thus: Compound was tested for its inhibition activity against the 5-LO in isolated enzyme. The essentials:
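5-LO from the 20000g supernatant of 1.5 million homogenized RBL-1 cells, in 200-μL incubations across a range of compound concentrations. Reaction started with radiolabeled arachidonic acid and stopped by acidification and ether extraction. Products were separated from substrate by TLC and counted by liquid scintillation, in triplicate.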
`O=C(NO)c1ccc(-c2ccccc2)cc1` returned an IC50 of 4 µM.

A further test addresses T1, Polyunsaturated fatty acid 5-lipoxygenase (Rattus norvegicus). In words: Percent inhibition against RBL-1 5-LO in vitro at 10 uM. Format: cell-based. The essentials: as §1
`CCCCCCCCCOc1ccc2cc(C(=O)NO)ccc2c1` registered an inhibition of 33%.

On to `CCCCCCCCCCCCOc1ccc2cc(C(=O)NO)ccc2c1`, for which the inhibition stood at 11%.

Another test addresses T2, Polyunsaturated fatty acid 5-lipoxygenase. In words: In vitro inhibitory activity against RBL-1 5-LO. Format: cell-based.
As to `COc1ccc2cc(C(=O)NO)ccc2c1`, half-maximal inhibition (IC50) was put at 8.2 µM. This lies in the single-digit micromolar range.

`O=C(/C=C\c1ccccc1)NO` displayed a half-inhibitory concentration (IC50) of 31 µM.

Regarding `CN(O)C(=O)c1ccc2ccccc2c1`, the IC50 came to 1.3 µM.

In turn, `O=C(Cc1ccccc1)NO` [PHENYLACETOHYDROXAMIC ACID] had an IC50 of 300 µM.

In the case of `O=C(NO)c1ccc([N+](=O)[O-])cc1`, it took 23 µM to reach half-maximal inhibition (IC50). Compared with the last molecule, the IC50 is about 13-fold lower.

`O=C(Cc1ccc2ccccc2c1)NO` yielded an IC50 of 19 µM.

Turning to `O=C(NO)c1cccc2ccccc12`, the IC50 amounted to 43 µM.

Take `O=C(CCc1ccccc1)NO`: it took 87 µM to reach half-maximal inhibition (IC50). Compared with the last molecule, the IC50 is about 2-fold higher.

In turn, `O=C(NO)c1ccc(Br)cc1` registered an IC50 of 14 µM.

For the molecule `O=C(NO)c1ccccc1` [BENZOHYDROXAMATE], the concentration for half-maximal inhibition (IC50) was 110 µM.

`C/C(=C\C(=O)N(C)O)c1ccc2ccccc2c1` showed an IC50 of 0.12 µM. Compared with the last molecule, the IC50 is about 920-fold lower.

Molecule `CCCCCCCCOc1ccc2cc(C(=O)NO)ccc2c1` registered an IC50 of 7.1 µM.

Molecule `O=C(NO)c1ccc2ccccc2c1` displayed an IC50 of 14 µM.

`CCCCCCCOc1ccc2cc(C(=O)NO)ccc2c1` came in with an IC50 of 6.5 µM.

The molecule `O=C(NO)c1ccc(-c2cccc3ccccc23)cc1` displayed a concentration for half-maximal inhibition (IC50) of 0.18 µM.

Take `Cc1cc(C)c(-c2ccc(C(=O)NO)cc2)c(C)c1`: the midpoint of inhibition, the IC50, lay at 0.29 µM.

`CN(O)C(=O)/C=C/c1ccc2ccccc2c1` came in with a concentration for half-maximal inhibition (IC50) of 0.1 µM.

In the case of `O=C(/C=C/c1ccc2ccccc2c1)N(O)C1CCCCC1`, the concentration for half-maximal inhibition (IC50) was 0.1 µM. This counts as sub-micromolar.

In turn, `O=C(NO)c1ccc(I)cc1` showed an IC50 of 15 µM. Compared with the last molecule, the IC50 is about 150-fold higher.

As for `O=C(/C=C/c1ccccc1)NO`, 12 µM corresponded to half-maximal inhibition (IC50).

As for `Cc1cc(C)c(-c2ccc(/C=C/C(=O)N(C)O)cc2)c(C)c1`, the 50% inhibitory concentration (IC50) amounted to 0.022 µM.

`O=C(Cc1cccc2ccccc12)NO` returned an IC50 of 27 µM.

In turn, `Nc1ccc(C(=O)NO)cc1` registered an IC50 of over 400 µM.

Molecule `C/C(=C\c1ccc2ccccc2c1)C(=O)N(C)O` showed an IC50 of 0.47 µM.

`CCCCC/C=C\CCOc1ccc2cc(C(=O)NO)ccc2c1` displayed a concentration for half-maximal inhibition (IC50) of 2.9 µM. This IC50 is about 6.2-fold higher than that of the molecule before.

Consider `O=C(NO)c1ccc(C(F)(F)F)cc1`, for which half-maximal inhibition (IC50) was put at 27 µM.

In turn, `O=C(NO)c1ccc(O)cc1` yielded an IC50 of 190 µM.

`CC(C)N(O)C(=O)/C=C/c1ccc2ccccc2c1` returned a half-maximal inhibitory concentration (IC50) of 0.082 µM.

In the case of `Cc1ccc(C(=O)NO)cc1`, the IC50 is 65 µM. This IC50 is about 790-fold higher than that of the molecule before.

Consider `O=C(/C=C/c1ccc2ccccc2c1)N(O)c1ccccc1`, for which the half-maximal inhibitory concentration (IC50) came to 0.052 µM.

In turn, `O=C(NO)c1ccc(-c2ccc3ccccc3c2)cc1` yielded an IC50 of 0.33 µM. This IC50 is about 6.3-fold higher than that of the molecule before.

As for `O=C(CCCc1ccccc1)NO` [PHENYLBUTYRYLHYDROXAMIC ACID], half-maximal inhibition (IC50) was put at 27 µM.

On to `N#Cc1ccc(C(=O)NO)cc1`, for which the IC50 was found to be 61 µM.

`O=C(C#Cc1ccccc1)NO`: half-maximal inhibition (IC50) was put at 46 µM.

Take `Cc1cc(C)c(-c2ccc(C(=O)N(C)O)cc2)c(C)c1`: inhibition was half-maximal at 0.064 µM (IC50).

Another test concerns the target T3, Polyunsaturated fatty acid lipoxygenase ALOX12 (Homo sapiens) (UniProt P18054).
T3 sequence (whole entry): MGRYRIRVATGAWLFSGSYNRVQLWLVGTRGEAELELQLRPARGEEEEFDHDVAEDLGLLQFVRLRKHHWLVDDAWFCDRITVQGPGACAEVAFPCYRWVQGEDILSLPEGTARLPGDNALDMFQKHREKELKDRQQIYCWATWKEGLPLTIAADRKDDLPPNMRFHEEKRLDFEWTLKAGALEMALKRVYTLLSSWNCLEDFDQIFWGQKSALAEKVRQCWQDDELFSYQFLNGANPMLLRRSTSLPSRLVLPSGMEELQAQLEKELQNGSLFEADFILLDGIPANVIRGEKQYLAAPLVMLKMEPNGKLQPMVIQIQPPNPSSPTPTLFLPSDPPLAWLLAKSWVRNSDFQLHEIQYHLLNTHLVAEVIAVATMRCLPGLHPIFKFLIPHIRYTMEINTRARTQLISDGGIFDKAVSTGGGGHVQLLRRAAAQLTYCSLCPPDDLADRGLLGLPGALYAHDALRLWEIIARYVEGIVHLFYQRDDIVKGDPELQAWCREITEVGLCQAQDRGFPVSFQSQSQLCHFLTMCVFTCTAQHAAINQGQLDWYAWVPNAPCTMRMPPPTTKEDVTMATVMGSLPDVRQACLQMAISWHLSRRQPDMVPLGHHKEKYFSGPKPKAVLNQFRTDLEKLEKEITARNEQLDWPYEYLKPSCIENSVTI
The test can be described thus: Compound was tested for the percent of inhibition against 12-LO at 10 uM. Format: functional. The method, boiled down:
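The RBL-1 enzyme was replaced by human platelet 12-lipoxygenase, soybean 15-lipoxygenase or sheep seminal vesicle cyclooxygenase. Reactions were started with radiolabeled arachidonic acid and stopped by acidification and ether extraction. Products were separated by TLC and counted by liquid scintillation, in triplicate. Inhibition was taken from the ratio of product formed with and without inhibitor.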
`O=C(NO)c1ccc(-c2ccccc2)cc1` yielded an inhibition of 86%.

The next test has as its target T1, Polyunsaturated fatty acid 5-lipoxygenase (Rattus norvegicus). The test can be described thus: Percent inhibition against RBL-1 5-LO in vitro at 100 uM. Format: cell-based. The method, boiled down:
as §1
Regarding `O=C(CO)c1ccc2ccccc2c1`, the inhibition was 15%.

On to `O=S(=O)(NO)c1ccc2ccccc2c1`, for which the inhibition is 51%.

Another test addresses Prostaglandin G/H synthase 1 (Ovis aries) (UniProt P05979). The test can be described thus: Compound was tested for the percent of inhibition against sheep seminal vesicle cyclooxygenase at 100 uM.
`O=C(NO)c1ccc(-c2ccccc2)cc1` gave an inhibition of 50%.

The subject of the next test is Seed linoleate 15-lipoxygenase (Glycine max). In words: Compound was tested for the percent of inhibition against soybean 15-LO (at 100 uM).
`O=C(NO)c1ccc(-c2ccccc2)cc1` yielded an inhibition of 30%.

The target in another test is T1, Polyunsaturated fatty acid 5-lipoxygenase (Rattus norvegicus). In words: Percent inhibition against RBL-1 5-LO in vitro at 300 uM. Format: cell-based. The essentials: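 20000g supernatant from 1.5 million homogenized RBL-1 cells, with test compound, in 200-μL incubations. Reactions were started with radiolabeled arachidonic acid and stopped by acidification and ether extraction. Products were separated from unconverted substrate by TLC and counted by liquid scintillation. Inhibition was taken from product formed with versus without inhibitor. Run in triplicate.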
In turn, `NC(=O)c1ccc2ccccc2c1` displayed an inhibition of 9%.

Molecule `O=C(O)c1ccc2ccccc2c1` came in with an inhibition of 0%.

In turn, `NNC(=O)c1ccc2ccccc2c1` returned an inhibition of 6%.

In turn, `CO/C(=N\O)c1ccc2ccccc2c1` displayed an inhibition of 74%.

The next test shares this target. In words: Compound was tested for the percent of inhibition against 5-LO at 10 uM. The essentials:
as §1
`O=C(NO)c1ccc(-c2ccccc2)cc1` gave an inhibition of 86%.

The target of another test is T2, Polyunsaturated fatty acid 5-lipoxygenase. The test can be described thus: Compound was tested for its inhibition activity against 5-LO of the whole cell in vitro in rat.
The molecule `O=C(NO)c1ccc(-c2ccccc2)cc1` displayed an IC50 of 3.3 µM.

Values taken from ChEMBL document CHEMBL1123703, “Hydroxamic acid inhibitors of 5-lipoxygenase” (J Med Chem, 1987).
